Compound activity from PubChem BioAssay.
Lmaj promast – Leishmania major promastigote growth inhibition | Leishmania major promastigotes, resazurin fluorescence viability | inhibition, % at 10 µM | 200,000 tested, 9% active; in the data active = inhibition above about 50%;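 note: promastigotes grown with compound for 44 hours at 28 °C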
MPTP block – blocks calcium-induced mitochondrial swelling; isolated mouse mitochondria, Ca2+ swelling absorbance, 30 min; inhibition, % at 10 µM; 360,000 tested, 1.4% active;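 active = inhibition of 50% or more, scaled per plate between neutral and stimulator controls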;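 note: 0% = DMSO wells given calcium and 100% = 1 mM EGTA wells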
T cruzi inh – T. cruzi replication inhibition; T. cruzi beta-gal in NIH3T3, luminescence, 90 h; inhibition, % (no concentration beside the values); AID 1885; 300,000 tested, 1.4% active;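 active = mean inhibition across valid replicates above about 55%, limit read from the data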;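 note: signal also drops with host cell toxicity which is not excluded here; 0% = plate median of DMSO wells and 100% = zero luminescence signal; higher percent means less beta-gal luminescence so fewer parasites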
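Assay system: NIH/3T3 fibroblasts plus reporter T. cruzi. Amount: NIH/3T3 cells, 5,000 per well. Buffer or medium: DMEM, 2% fetal bovine serum. Doses: compound pinned at 50 nL/well, DMSO. Schedule: ≥90 h infection period, 3 h prior cell attachment. Signal: luminescent β-galactosidase signal after 60 min lysis. Read-out: parasite load inhibition, %.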
Lipid droplet – hepatic lipid droplet formation modulation. AML12 mouse hepatocytes, oleate lipid droplets, BODIPY imaging. inhibition, % at 6.5 µM. 240,000 tested, 0.4% active. AID 1656;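 active = lipid droplet intensity inhibited by at least 50%, with more than 500 cells counted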
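material = mouse AML12 hepatocyte cell line, fixed after treatment | also added = 100 µM oleic acid challenge | doses = compound at 6.5 µM only | schedule = overnight exposure | technique = Image-based BODIPY and DAPI two-channel analysis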
DTT redox prof – compounds producing H2O2 with reducing agent – biochemical, NIH compound library profiling, artefact control for MLSCN library redox annotation, primary screen; DTT-dependent redox cycling H2O2, phenol red/HRP absorbance; 100% = 100 µM peroxide control, 0% = buffer; activation, % at 10 µM; 200,000 tested, 0.03% active; AID 878;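 active = activation of at least 50% relative to the plate's high and low controls in the primary single-dose screen; inactive = activation below 50%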;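 note: compound incubated with DTT at 0.8 mM final as the reducing agent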
Lmaj promast 1uM – L. major promastigote growth inhibition, 1 uM repeat; shares compounds with Lmaj promast; resazurin fluorescence, 48 h; inhibition, % at 1 µM; 1,100 tested, 13% active; AID 1258;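 active = inhibition above about 50% in both repeat tests, limit read from the data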
Numbers without * were called inactive; u = inconclusive; x = not tested or not shown. This excerpt belongs to a sample that is enriched for hits.

SMILES	Lmaj promast	MPTP block	T cruzi inh	Lipid droplet	DTT redox prof	Lmaj promast 1uM
CCOC(=O)N=Nc1c2ccccc2c2nc3no[nH]c3nc12	100.6*	0.2	53.1	-17.3	-1.8	100.2*
CCC(C)(C(=O)NC1CCCC1)N(C)C(=O)c1ccccn1 (stereo unspecified)	-2.5	0.2	-27.9	7.1	-1.0	x
FC(F)(F)c1nnc2c(Sc3ccccn3)nc3ccccc3n12	94.5*	0.1	-25.2	x	-3.5	13.6
CN(C)S(=O)(=O)c1cccc(N=c2scc(-c3ccc4c(c3)NC(=O)CO4)n2CC2CCCO2)c1 (stereo unspecified)	95.9*	0.8	3.9	29.3	0.3	-13.4
CCN(CC)c1ccc(CN2CCCCCC2)cc1	89.8*	1.2	47.6	x	2.0	27.7
Cc1ccc(/C=C(\NC(=O)c2ccccc2)C(=O)OCc2ccccc2)cc1	63.4*	0.0	7.6	1.4	0.4	-1.5
O=C(Cn1nnc2ccccc2c1=O)NCC1CCC(C(=O)O)CC1 (stereo unspecified)	x	0.1	-16.4	2.7	x	x
Nc1cccc(P(=O)(c2ccccc2)c2ccccc2)c1	x	0.8	6.5	-25.1	x	x
CCn1nc(C)c(CNC(=O)Nc2ccccc2C(=O)OC)c1C	-2.4	-0.3	-7.5	-15.4	-0.4	x
CN(c1ccccc1)c1ccc(/C=C(\C#N)c2nnc3n2CCCCC3)cc1[N+](=O)[O-]	56.0*	1.2	-11.3	-15.9	0.8	14.2
Cc1ccccc1-n1ncc2c([N+](=O)[O-])cc([N+](=O)[O-])cc21	100.4*	-0.9	51.4	x	-3.4	98.5*
COc1ccc(C2NCCn3cccc32)cc1 (stereo unspecified)	95.7*	5.0	-12.7	2.9	0.2	-20.2
CCN(CC)CCn1c(NC(=O)c2ccc(C)cc2)nc2ccccc21	x	3.9	31.5	-14.9	x	x
Nc1sc(-c2ccccc2)c(Cc2ccccc2)c1C(=O)O	-13.2	6.0	3.9	4.9	-1.7	x
O=C(Nc1ccc(F)cc1F)N1CCCCC1c1cccnc1 (stereo unspecified)	73.2*	-0.3	56.8*	x	-0.6	9.8
Nc1c(C(=O)NCCN2CCOCC2)c2nc3ccccc3nc2n1CCc1ccccc1F	64.7*	1.5	8.8	11.8	0.4	-14.1
O=C(COC(=O)/C=C/c1ccc(F)cc1)Nc1ccc(S(=O)(=O)N2CCOCC2)cc1	x	-1.0	x	x	x	x
Cn1c(=O)c2cc(NC(=S)NCc3ccccc3F)ccc2n1C	x	-1.4	x	x	x	x
c1ccc(N2CCN(c3cccc(-c4cc5ccccc5s4)n3)CC2)nc1	x	0.4	x	x	x	x
CCCc1cc(C(=O)Nc2ccc(CC)cc2)no1	x	0.1	-2.8	41.5	x	x
CN1CCC(OC(=O)c2ccccc2Cl)CC1	75.8*	-0.5	57.8*	-49.2	0.1	-1.3
CC(CCC(=O)O)C1CCC2C3C(O)CC4CC(O)CCC4(C)C3CC(O)C12C (stereo unspecified)	x	-4.0	-6.9	5.9	x	x
COC(=O)CN1C(c2ccc(Cl)cc2)=Nc2ccc(Cl)cc2C1c1ccccc1 (stereo unspecified)	64.8*	2.3	34.2	-17.1	-0.1	48.0
N#CC1=C(c2ccccc2)/C(=C/c2ccccc2)OC1=O	92.1*	3.4	2.4	6.8	0.1	0.8
Nc1c(C(O)(C(F)(F)F)C(F)(F)F)cc(C(O)(C(F)(F)F)C(F)(F)F)c2ccccc12	100.2*	-0.5	26.3	-5.9	1.6	-7.1
SMILES	Lmaj promast	MPTP block	T cruzi inh	Lipid droplet	DTT redox prof	Lmaj promast 1uM
O=C1CC(Cc2ccccc2)C(=O)N1CCCn1ccnc1 (stereo unspecified)	98.8*	x	-12.1	-1.6	4.3	-4.8
CC1=Nc2cccc3cccc(c23)N1	99.8*	-0.5	-21.1	x	1.2	-8.8
CC12CCC(C(=O)N(CCCCN3CCN(c4ccccn4)CC3)C1=O)C2(C)C (stereo unspecified)	x	0.3	-19.8	-4.9	x	x
O=C(NCCC(c1ccccc1)c1ccccc1)c1ccc(Br)o1	58.6*	0.3	22.9	-1.0	0.1	-2.3
CCCCOC(=O)Nc1ccc(S(=O)(=O)Nn2cnnc2)cc1	-0.2	-1.5	-12.2	-3.6	-0.1	x
Cc1ccc2oc(C(=O)N3CCN(CC(=O)NC(C)C)CC3)c(C)c2c1	x	-0.2	3.8	-14.0	x	x
COc1ccccc1C1CCN(c2ccc(CO)cc2[N+](=O)[O-])CC1	x	3.6	19.2	1.2	x	x
CN1C(C)(C)CC(O)(C(=O)O)CC1(C)C	x	-0.2	x	x	x	x
COc1ccc(C(=O)NC(=S)NNC(=O)c2cnccn2)cc1	100.4*	0.7	22.0	-0.5	-0.6	5.5
O=C(O)Cc1ccc2sc(-c3ccccc3)nc2c1	72.0*	1.3	-6.6	4.2	0.3	-5.7
CCOc1ccc2nc(NC(=O)C3CCN(S(=O)(=O)c4cnc[nH]4)CC3)sc2c1	2.3	-0.9	-3.1	x	-1.2	x
OCCC1CN(Cc2cccc(C(F)(F)F)c2)CCN1Cc1ccccc1 (stereo unspecified)	80.3*	0.4	54.7*	-8.3	12.9	u
Cc1cccc(NS(=O)(=O)c2cc3c(cc2C)NC(=O)CO3)c1	x	-0.3	1.5	22.6	x	x
CCSC1=NCCN1C(=O)C(C)(C)Oc1ccc(Cl)cc1	64.6*	-1.0	-6.0	3.8	-1.7	2.9
O=C(COC(=O)COc1ccc(Cl)cc1)NC1CC1	x	-1.8	x	x	x	x
COc1ccc(CN2CCC(CNC(=O)NC3CCCCC3)CC2)cc1	90.0*	-0.5	29.0	x	1.1	7.5
O=C(O)CC(NC(=S)NCc1ccccc1)C(=O)O (stereo unspecified)	80.2*	-3.6	x	-2.4	0.1	3.9
CC(=O)O[C@@H]1C[C@H]2C(C)(C)C(=O)C=C[C@]2(C)[C@H]2CC[C@@]3(C)[C@H](c4ccoc4)OC(=O)[C@H]4O[C@]43[C@@]21C	100.3*	1.6	32.4	-12.3	0.6	93.9*
CCOC(=O)c1sc(=S)sc1SCc1cccc(C(F)(F)F)c1	61.4*	-1.7	2.1	-3.2	0.0	-11.3
CC1(C)Cc2c(c(N3CCOCC3)nc3sc4c(NCCN)ncnc4c23)CO1	x	0.5	x	x	x	x
Cc1cccc(NC(=O)CSc2nc3ccccc3c3nc(CCc4c(C)n[nH]c4C)nn23)c1	19.2	3.3	27.2	x	0.9	x
CC(=O)Nc1ccc(-c2ccnc3c2CC(C(=O)NCC2CCOCC2)O3)cc1 (stereo unspecified)	x	-0.8	x	x	x	x
CC[n+]1c(/C=C/C=C/N(C(C)=O)c2ccccc2)sc2cc(OC)ccc21	87.9*	x	x	-106.8	0.1	28.9
O=C(NCCCn1ccnc1)c1ccc(COc2ccccc2)o1	x	-2.3	-7.6	x	x	x
CN(C)C(=O)c1cccc(-c2cccc3nccn23)c1	x	-1.4	x	x	x	x
COc1ccc2c(c1)C(=O)[C@@H](O)[C@H](c1ccc(OC)c(Br)c1)O2	98.4*	1.0	-19.2	15.1	0.6	-58.2
